According to ChEMBL document CHEMBL1136006, “New PET imaging agent for the serotonin transporter: [(18)F]ACF (2-[(2-amino-4-chloro-5-fluorophenyl)thio]-N,N-dimethyl-benzenmethanamine)” (J Med Chem, 2002):

Columns and labels:
Rattus norvegicus [1] = assay: Effect of pretreatment with (+)-McN5652 with a dose of 2 mg/kg (i.v.) on specific binding of [18F]ACF in rat brain cortex; type: ADME, organism-based; set-up: dose 2 mg/kg, route intravenous; conditions: in vivo, iv
In short: (§1)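 Rats pretreated iv with drug (2 mg/kg) or saline 5 min before iv [18F]ACF (50 μCi). Sacrificed 1 h after tracer. Brain regions were dissected, weighed and counted, and % dose/g was calculated against a diluted initial dose. Drug-treated rats were compared with saline controls by ANOVA/Dunnett's test (p<0.05). Three rats per point, average ± SD.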

Rattus norvegicus [2] = assay: Effect of pretreatment with methylphenidate with a dose of 2 mg/kg (i.v.) on specific binding of [18F]ACF in rat brain hypothalamus; type: ADME, organism-based; set-up: dose 2 mg/kg, route intravenous; conditions: in vivo, iv; in short: as §1
Rattus norvegicus [3] = assay: Effect of pretreatment with […] with a dose of 2 mg/kg (i.v.) on specific binding of [18F]ACF in rat brain blood; type: ADME, organism-based; set-up: dose 2 mg/kg, route intravenous; conditions: in vivo, iv; in short: as §1
Rattus norvegicus [4] = assay: Effect of pretreatment with nisoxatine with a dose of 2 mg/kg (i.v.) on specific binding of [18F]ACF in rat brain cortex; type: ADME, organism-based; set-up: dose 2 mg/kg, route intravenous; conditions: in vivo, iv; in short: as §1
Rattus norvegicus [5] = assay: Effect of pretreatment with […] with a dose of 2 mg/kg (i.v.) on specific binding of [18F]ACF in rat brain hippocampus; type: ADME, organism-based; set-up: dose 2 mg/kg, route intravenous; conditions: in vivo, iv; in short: as §1
Rattus norvegicus [6] = organism: Rattus norvegicus; assay: Organ distribution of [18F]ACF radiolabeled compound in rat heart after 2 min; type: ADME, organism-based; conditions: in vivo
In short: (§2)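 Rats, three per time point, under ether anesthesia; 30 μCi tracer in 0.2 mL saline injected into femoral vein. Sacrificed by cardiac excision under ether at 2, 30, 60, 120 or 240 min. Organs removed, weighed and counted; % dose/organ calculated against counts of 1% of initial dose counted at the same time. Average of three rats ± SD.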

Rattus norvegicus [7] = assay: Effect of pretreatment with (+)-McN5652 with a dose of 2 mg/kg (i.v.) on specific binding of [18F]ACF in rat brain cerebellum; type: ADME, organism-based; set-up: dose 2 mg/kg, route intravenous; conditions: in vivo, iv; in short: as §1
Rattus norvegicus [8] = organism: Rattus norvegicus; assay: Organ distribution of [18F]-ACF radiolabeled compound in rat kidney after 240 min; type: ADME, organism-based; conditions: in vivo, 4 h
In short: (§3)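 Under ether anesthesia, 30 μCi no-carrier-added tracer in 0.2 mL saline injected into the femoral vein. Rats killed by cardiac excision at the stated time. Organs were removed, weighed and counted; % dose/organ was calculated against counts of a 1% initial-dose standard. Three rats per time, average ± SD.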

Rattus norvegicus [9] = organism: Rattus norvegicus; assay: Regional brain distribution of [18F]ACF radiolabeled compound in rat striatum after 120 min; type: ADME, organism-based; conditions: in vivo, 2 h
In short: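 Rats (3 per group) under ether anaesthesia received 30 μCi tracer in 0.2 mL saline into the femoral vein. Killed by cardiac excision under ether at the set time. Striatum and other brain regions dissected, weighed and gamma-counted. % dose/g calculated against counts of a diluted 1% initial-dose standard. Values given as average ± SD of three rats.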

Rattus norvegicus [10] = organism: Rattus norvegicus; assay: Regional brain distribution of [18F]-ACF radiolabeled compound in rat remainder (rest of brain) after 240 min; type: ADME, organism-based; conditions: in vivo, 4 h
In short: (§4)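 Rats (three per group) under ether anesthesia got 30 μCi tracer in 0.2 mL saline into the femoral vein and were killed by cardiac excision at the stated time. Cortex, striatum, hippocampus, cerebellum, hypothalamus and the rest of brain were dissected, weighed and gamma counted. %dose/g was taken against counts of a diluted initial dose. Regional ratios are each region's %dose/g over cerebellum's. Mean ± SD.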

Rattus norvegicus [11] = organism: Rattus norvegicus; assay: Organ distribution of [18F]-ACF radiolabeled compound in rat kidney after 60 min; type: ADME, organism-based; conditions: in vivo, 1 h; in short: as §3
Rattus norvegicus [12] = organism: Rattus norvegicus; assay: Organ distribution of [18F]-ACF radiolabeled compound in rat lung after 2 min; type: ADME, organism-based; conditions: in vivo; in short: as §3
Rattus norvegicus [13] = organism: Rattus norvegicus; assay: Organ distribution of [18F]-ACF radiolabeled compound in rat muscle after 60 min; type: ADME, organism-based, Muscle tissue; conditions: in vivo, 1 h; in short: as §3
Rattus norvegicus [14] = organism: Rattus norvegicus; assay: Organ distribution of [18F]-ACF radiolabeled compound in rat skin after 120 min; type: ADME, organism-based; conditions: in vivo, 2 h; in short: as §3
Rattus norvegicus [15] = organism: Rattus norvegicus; assay: Organ distribution of [18F]ACF radiolabeled compound in rat spleen after 240 min; type: ADME, organism-based; conditions: in vivo, 4 h; in short: as §2
Rattus norvegicus [16] = organism: Rattus norvegicus; assay: Organ distribution of [18F]-ACF radiolabeled compound in rat spleen after 60 min; type: ADME, organism-based; conditions: in vivo, 1 h; in short: as §2
Rattus norvegicus [17] = organism: Rattus norvegicus; assay: Regional brain distribution of [18F]ACF radiolabeled compound in rat cerebellum after 30 min; type: ADME, organism-based; conditions: in vivo, 0.5 h; in short: as §4
Rattus norvegicus [18] = organism: Rattus norvegicus; assay: Regional brain distribution of [18F]-ACF radiolabeled compound in rat cortex after 240 min; type: ADME, organism-based; conditions: in vivo, 4 h; in short: as §4
Rattus norvegicus [19] = organism: Rattus norvegicus; assay: Regional brain distribution of [18F]ACF radiolabeled compound in rat cortex after 30 min; type: ADME, organism-based; conditions: in vivo, 0.5 h; in short: as §4
Rattus norvegicus [20] = organism: Rattus norvegicus; assay: Regional brain distribution of [18F]ACF radiolabeled compound in rat hippocampus after 240 min; type: ADME, organism-based; conditions: in vivo, 4 h; in short: as §4
Rattus norvegicus [21] = organism: Rattus norvegicus; assay: Organ distribution of [18F]ACF radiolabeled compound in rat brain after 120 min; type: ADME, organism-based; conditions: in vivo, 2 h; in short: as §2
Rattus norvegicus [22] = organism: Rattus norvegicus; assay: Organ distribution of [18F]-ACF radiolabeled compound in rat brain after 30 min; type: ADME, organism-based; conditions: in vivo, 0.5 h; in short: as §3
Rattus norvegicus [23] = assay: Ratio of effect of pretreatment with methylphenidate with a dose of 2 mg/kg (i.v.) on specific binding of [18F]ACF in rat brain hypothalamus to that of cerebellum; type: ADME, organism-based; set-up: dose 2 mg/kg, route intravenous; conditions: in vivo, iv
In short: (§5)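 Rats (three per point) pretreated iv with competing drug at 2 mg/kg or saline (control) 5 min before iv [18F]ACF (50 μCi). At 1 h post tracer, brain regions (cortex, striatum, hippocampus, cerebellum, hypothalamus, remainder) dissected, weighed, counted as % dose/g and expressed as ratio to cerebellum. Average ± SD; ANOVA with Dunnett's test vs saline controls, p < 0.05.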

Rattus norvegicus [24] = assay: Ratio of effect of pretreatment with methylphenidate with a dose of 2 mg/kg (i.v.) on specific binding of [18F]ACF in rat brain striatum to that of cerebellum; type: ADME, organism-based; set-up: dose 2 mg/kg, route intravenous; conditions: in vivo, iv; in short: as §5
Rattus norvegicus [25] = organism: Rattus norvegicus; assay: Ratio of regional brain distribution of [18F]ACF radiolabeled compound in rat cerebellum to that of cerebellum after 30 min; type: ADME, organism-based; conditions: in vivo, 0.5 h; in short: as §4
Rattus norvegicus [26] = organism: Rattus norvegicus; assay: Ratio of regional brain distribution of [18F]-ACF radiolabeled compound in rat cerebellum to that of cerebellum after 60 min; type: ADME, organism-based; conditions: in vivo, 1 h
In short: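 Rats, three per time point, given 30 μCi tracer in 0.2 mL saline into femoral vein under ether anesthesia; killed at 2, 30, 60, 120 or 240 min. Cortex, striatum, hippocampus, cerebellum, hypothalamus and rest of brain dissected, weighed, counted; % dose/g against diluted initial dose, then each region divided by cerebellum. Average of three rats ± SD.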

Rattus norvegicus [27] = organism: Rattus norvegicus; assay: Ratio of regional brain distribution of [18F]ACF radiolabeled compound in rat cortex to that of cerebellum after 2 min; type: ADME, organism-based; conditions: in vivo; in short: as §4
Rattus norvegicus [28] = organism: Rattus norvegicus; assay: Ratio of regional brain distribution of [18F]ACF radiolabeled compound in rat cortex to that of cerebellum after 60 min; type: ADME, organism-based; conditions: in vivo, 1 h; in short: as §4
Rattus norvegicus [29] = organism: Rattus norvegicus; assay: Ratio of regional brain distribution of [18F]-ACF radiolabeled compound in rat hypothalamus to that of cerebellum after 60 min; type: ADME, organism-based; conditions: in vivo, 1 h; in short: as §4
Rattus norvegicus [30] = organism: Rattus norvegicus; assay: Ratio of regional brain distribution of [18F]-ACF radiolabeled compound in rat remainder to that of cerebellum after 2 min; type: ADME, organism-based; conditions: in vivo; in short: as §4
Rattus norvegicus [31] = organism: Rattus norvegicus; assay: Ratio of regional brain distribution of [18F]-ACF radiolabeled compound in rat striatum to that of cerebellum after 120 min; type: ADME, organism-based; conditions: in vivo, 2 h; in short: as §4
Rattus norvegicus [32] = organism: Rattus norvegicus; assay: Ratio of regional brain distribution of [18F]ACF radiolabeled compound in rat striatum to that of cerebellum after 2 min; type: ADME, organism-based; conditions: in vivo; in short: as §4
Rattus norvegicus [33] = assay: Ratio of effect of pretreatment with (+)-McN5652 with a dose of 2 mg/kg (i.v.) on specific binding of [18F]ACF in rat brain cerebellum to that of cerebellum; type: ADME, organism-based; set-up: dose 2 mg/kg, route intravenous; conditions: in vivo, iv; in short: as §5
Rattus norvegicus [34] = organism: Rattus norvegicus; assay: Ratio of regional brain distribution of [18F]-ACF radiolabeled compound in rat hypothalamus to that of cerebellum after 30 min; type: ADME, organism-based; conditions: in vivo, 0.5 h; in short: as §4

SMILES: CN(C)Cc1ccccc1Sc1cc(F)c(Cl)cc1N
- Dose/g (Rattus norvegicus [1]): 0.24%
- Dose/g (Rattus norvegicus [2]): 0.52%
- Dose/g (Rattus norvegicus [3]): 0.26%
- Dose/g (Rattus norvegicus [4]): 0.37%
- Dose/g (Rattus norvegicus [5]): 0.46%
- Dose/g (Rattus norvegicus [6]): 1.69 % dose/organ
- Dose/g (Rattus norvegicus [7]): 0.17%
- Dose/g (Rattus norvegicus [8]): 0.51 % dose/organ
- Dose/g (Rattus norvegicus [9]): 0.15%
- Dose/g (Rattus norvegicus [10]): 0.03%
- Dose/g (Rattus norvegicus [11]): 1.38 % dose/organ
- Dose/g (Rattus norvegicus [12]): 14.9 % dose/organ
- Dose/g (Rattus norvegicus [13]): 7.69 % dose/organ
- Dose/g (Rattus norvegicus [14]): 2.61 % dose/organ
- Dose/g (Rattus norvegicus [15]): 0.03 % dose/organ
- Dose/g (Rattus norvegicus [16]): 0.13 % dose/organ
- Dose/g (Rattus norvegicus [17]): 0.37%
- Dose/g (Rattus norvegicus [18]): 0.03%
- Dose/g (Rattus norvegicus [19]): 0.62%
- Dose/g (Rattus norvegicus [20]): 0.04%
- Dose/g (Rattus norvegicus [21]): 0.21 % dose/organ
- Dose/g (Rattus norvegicus [22]): 1.28 % dose/organ
- Ratio (Rattus norvegicus [23]): 3.05
- Ratio (Rattus norvegicus [24]): 2.75
- Ratio (Rattus norvegicus [25]): 1
- Ratio (Rattus norvegicus [26]): 1
- Ratio (Rattus norvegicus [27]): 1.84
- Ratio (Rattus norvegicus [28]): 2.1
- Ratio (Rattus norvegicus [29]): 3.53
- Ratio (Rattus norvegicus [30]): 1.32
- Ratio (Rattus norvegicus [31]): 2.97
- Ratio (Rattus norvegicus [32]): 1.41
- Ratio (Rattus norvegicus [33]): 1
- Ratio (Rattus norvegicus [34]): 2.29
